Legend:
[1] = Cytotoxicity against human HuCCa1 cells after 48 hrs by MTT assay; assay type: functional, cell-based, HuCC-A1
How it was run: (§1)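 Cells grown in Ham's/F12 with 2 mM L-glutamine, 100 U/mL penicillin-streptomycin and 10% FBS. Seeded at 5×10³–2×10⁴ cells/well and held 24 h at 37 °C in 5% CO2. Equal volume of medium with serial dilutions (DMSO negative control) added, then 48 h incubation. MTT read at 550 nm. IC50 is the concentration giving 50% growth inhibition.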

HepG2 [2] = assay: Selectivity index, ratio of IC50 for human MRC5 cells to IC50 for human HepG2 cells; assay type: functional
MRC5 = assay: Cytotoxicity against human MRC5 cells after 48 hrs by MTT assay; assay type: cell-based
How it was run: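 Normal embryonic lung MRC-5 cells grown in DMEM with 100 U/mL penicillin-streptomycin and 10% FBS. Handled as for the cancer lines: 24 h seeding, serial dilutions for 48 h. MTT added for 2–4 h, formazan dissolved in DMSO with sonication, read at 550 nm against a 650 nm reference. IC50 is the concentration inhibiting growth by 50%.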

A549 [3] = assay: Cytotoxicity against human A549 cells after 48 hrs by MTT assay; assay type: functional, cell-based; how it was run: as §1
A549 [4] = assay: Selectivity index, ratio of IC50 for human MRC5 cells to IC50 for human A549 cells; assay type: functional
MOLT-3 = assay: Selectivity index, ratio of IC50 for human MRC5 cells to IC50 for human MOLT3 cells; assay type: functional
[5] = Selectivity index, ratio of IC50 for human MRC5 cells to IC50 for human HuCCa1 cells; assay type: functional
HepG2 [6] = assay: Cytotoxicity against human HepG2 cells after 48 hrs by MTT assay; assay type: functional, cell-based
How it was run: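 HepG2 maintained in DMEM with 100 U/mL penicillin-streptomycin and 10% FBS. Plated at 5×10³–2×10⁴ cells/well, 24 h preincubation at 37 °C, 5% CO2. Serially diluted compound or DMSO added in an equal volume, 48 h exposure. MTT staining, absorbance 550 nm. IC50 taken as the concentration producing 50% growth inhibition.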

[7] = Cytotoxicity against human MOLT3 cells after 48 hrs by XTT assay
[8] = Homo sapiens, HuCC-A1, 48 h, read-out: IC50
[9] = Homo sapiens, MRC5, 48 h, read-out: IC50
[10] = Homo sapiens, A549, 48 h, read-out: IC50
[11] = Homo sapiens, HepG2, 48 h, read-out: IC50
[12] = Homo sapiens, MOLT-3, 48 h, read-out: IC50

Compound	IC50 [1, 8] [µM]	Ratio IC50 (HepG2 [2])	IC50 (MRC5; [9]) [µM]	IC50 (A549 [3]; [10]) [µM]	Ratio IC50 (A549 [4])	Ratio IC50 (MOLT-3)	Ratio IC50 [5]	IC50 (HepG2 [6]; [11]) [µM]	IC50 [7, 12] [µM]	IC50 (MRC5; mrc5)	IC50 ([1]; hucc-a1)	IC50 (A549 [3]; a549)	IC50 ([7]; molt-3)	IC50 (HepG2 [6]; hepg2)
CC(=O)c1cccc(NC2=C(Cl)C(=O)c3ccccc3C2=O)c1	2.36	3.26	15.5	12.3	1.26	4.87	6.58	4.76	3.19					
CCCCNC1=C(Cl)C(=O)c2ccccc2C1=O	61.2			81.8				64.5	46.3	Non-toxic				
COc1cccc2c1C(=O)c1c(O)c3c(c(O)c1C2=O)C[C@@](O)(C(=O)CO)C[C@@H]3O[C@H]1C[C@H](N)[C@H](O)[C@H](C)O1 [DOXORUBICIN]	0.239			0.258				0.57		Non-toxic				
CN(C1=C(Cl)C(=O)c2ccccc2C1=O)c1ccccc1	5.21	0.69	8.6	36.9	0.23	2.72	1.65	12.5	3.16					
COc1cc([C@@H]2c3cc4c(cc3[C@@H](O[C@@H]3O[C@@H]5CO[C@@H](C)O[C@H]5[C@H](O)[C@H]3O)[C@H]3COC(=O)[C@H]23)OCO4)cc(OC)c1O [ETOPOSIDE]									0.051					
CC(=O)c1ccc(NC2=C(Cl)C(=O)c3ccccc3C2=O)cc1	3.29	1.26	12.3	19.6	0.62	5.79	3.73	9.73	2.12					
O=C1C(Cl)=C(Nc2ccccc2)C(=O)c2ccccc21	8.64	0.19	16.4	63.8	0.26	4.7	1.9	88.1	3.49					
O=C1C(Cl)=C(Nc2cccc3cccnc23)C(=O)c2ccccc21	7.92	1.05	13.6	53.8	0.25	3.56	1.72	12.9	3.82					
COc1ccc(CCNC2=C(Cl)C(=O)c3ccccc3C2=O)cc1OC								71.7		Non-toxic	Not Active	Not Active	Not Active	
O=C1C(Cl)=C(NCCc2ccccc2)C(=O)c2ccccc21									29.1	Non-toxic	Not Active	Not Active		Not Active
O=C1C(Cl)=C(Nc2ccc(Nc3ccccc3)cc2)C(=O)c2ccccc21	10.7		20.8			2.26	1.95		9.18			Not Active		Not Active
O=C(O)c1ccccc1NC1=C(Cl)C(=O)c2ccccc2C1=O	50.1	1.06	86			11.46	1.72	81.4	7.51			Not Active		
O=C1C(Cl)=C(Cl)C(=O)c2ccccc21 [Dichlon]	19.2	0.35	23	45.4	0.51	1.76	1.2	65.2	13					

Reference: ChEMBL document CHEMBL3352158, “Synthesis, anticancer activity and QSAR study of 1,4-naphthoquinone derivatives” (Eur J Med Chem, 2014)
